Square brackets hold non-standard residues; d marks the D form. Peptide text beside a SMILES is read from it. * marks the point of attachment. pY = N[C@@H](Cc1ccc(OP(=O)(O)O)cc1)C(=O)O; Propionyl = CCC(=O)*; NHBu = CCCCN*
Assays:
[1] = target: Proto-oncogene tyrosine-protein kinase Src (Homo sapiens, UniProt P12931); experiment: Inhibitory activity against binding of Src protein tyrosine kinase SH2 domain to biotinylated EPQY*EEIPI Peptide by ELISA.
Outline: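 It competes with test compounds against biotinylated EPQY*EEIPI (6.0 nM) on streptavidin-coated plates for 1 h at rt. Detection is anti-GST, then AP-conjugated secondary with pNPP at 405 nm. IC50 comes from nonlinear regression, adjusted to the on-plate control peptide.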

[2] = target: Growth factor receptor-bound protein 2 (Homo sapiens, UniProt P62993); experiment: Inhibitory activity against binding of Growth factor receptor bound protein 2 to biotinylated KPFY*VNVEF Peptide by ELISA.
Outline: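 It is competed with test compounds against biotinylated KPFY*VNVEF (4.0 nM) captured on streptavidin plates for 1 h at rt. Bound GST is detected by rabbit anti-GST, then AP anti-rabbit with pNPP, read at 405 nm. IC50 comes from nonlinear regression, normalized to the on-plate control peptide.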

Growth factor receptor-bound protein 2, sequence (P62993 whole entry): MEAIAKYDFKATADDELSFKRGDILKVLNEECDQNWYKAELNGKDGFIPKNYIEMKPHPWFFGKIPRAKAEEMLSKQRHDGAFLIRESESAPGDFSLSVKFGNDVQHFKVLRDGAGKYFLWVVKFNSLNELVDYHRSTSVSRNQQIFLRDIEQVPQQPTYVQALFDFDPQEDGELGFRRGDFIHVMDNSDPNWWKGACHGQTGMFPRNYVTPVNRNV
Proto-oncogene tyrosine-protein kinase Src, sequence (P12931 2-536 limits assumed): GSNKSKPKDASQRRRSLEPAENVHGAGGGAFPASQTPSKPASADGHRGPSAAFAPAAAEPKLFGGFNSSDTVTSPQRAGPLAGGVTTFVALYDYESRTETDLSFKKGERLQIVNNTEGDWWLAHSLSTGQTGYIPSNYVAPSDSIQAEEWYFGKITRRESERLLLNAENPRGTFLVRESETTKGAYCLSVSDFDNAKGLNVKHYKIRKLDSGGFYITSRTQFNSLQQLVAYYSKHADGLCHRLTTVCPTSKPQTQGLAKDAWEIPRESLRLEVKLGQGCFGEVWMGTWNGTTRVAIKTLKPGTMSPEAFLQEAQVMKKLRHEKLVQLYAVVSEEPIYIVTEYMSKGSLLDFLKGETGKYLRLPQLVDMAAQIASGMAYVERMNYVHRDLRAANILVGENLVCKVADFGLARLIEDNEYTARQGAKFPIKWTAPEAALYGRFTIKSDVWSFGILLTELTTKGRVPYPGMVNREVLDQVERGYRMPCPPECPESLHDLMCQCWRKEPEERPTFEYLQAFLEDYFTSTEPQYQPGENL

SMILES	IC50 [1] [µM]	IC50 [2] [µM]
CC(C)[C@@H]1NC(=O)[C@H](Cc2ccc(OP(=O)(O)O)cc2)NC(=O)CNC(=O)[C@@H]2CCCN2C(=O)[C@H](C(C)C)NC(=O)[C@H](CC(N)=O)NC1=O	> 100	–
CC(C)[C@H]1NC(=O)[C@H](Cc2ccc(OP(=O)(O)O)cc2)NC(=O)CNC(=O)[C@@H]2CCCN2C(=O)[C@@H](C(C)C)NC(=O)[C@H](CC(N)=O)NC1=O	–	0.52
CC(C)[C@H]1NC(=O)[C@H](Cc2ccc(OP(=O)(O)O)cc2)NC(=O)CNC(=O)[C@H]2CCCN2C(=O)[C@@H](C(C)C)NC(=O)[C@H](CC(N)=O)NC1=O	> 100	10.8
CC(C)[C@@H]1NC(=O)[C@H](Cc2ccc(OP(=O)(O)O)cc2)NC(=O)CCCCCCNC(=O)[C@@H]2CCCN2C(=O)[C@H](C(C)C)NC(=O)[C@H](CC(N)=O)NC1=O	> 100	–
CC(C)[C@H]1NC(=O)[C@H](Cc2ccc(OP(=O)(O)O)cc2)NC(=O)CCCCCCNC(=O)[C@@H]2CCCN2C(=O)[C@@H](C(C)C)NC(=O)[C@H](CC(N)=O)NC1=O	–	0.6
CC(=O)N[C@H]1CCCCNC(=O)[C@H]2CCCN2C(=O)[C@H](C(C)C)NC(=O)[C@@H](CC(N)=O)NC(=O)[C@H](CC(C)C)NC(=O)[C@@H](Cc2ccc(OP(=O)(O)O)cc2)NC1=O	> 150	1.34
CC(=O)N[C@H]1CCCCNC(=O)[C@H]2CCCN2C(=O)[C@H](CC2CCCCC2)NC(=O)[C@@H](CC(N)=O)NC(=O)[C@H](C(C)C)NC(=O)[C@@H](Cc2ccc(OP(=O)(O)O)cc2)NC1=O	> 150	0.11
CC(=O)N[C@@H]1CCCCNC(=O)[C@H]2CCCN2C(=O)[C@H](C(C)C)NC(=O)[C@@H](CC(N)=O)NC(=O)[C@H](C(C)C)NC(=O)[C@@H](Cc2ccc(OP(=O)(O)O)cc2)NC1=O	73	0.18
CC(=O)N[C@H]1CSSC[C@@H](C(=O)O)NC(=O)[C@H]2CCCN2C(=O)[C@H](C(C)C)NC(=O)[C@@H](CC(N)=O)NC(=O)[C@H](C(C)C)NC(=O)[C@@H](Cc2ccc(OP(=O)(O)O)cc2)NC1=O	38	–
CC(C)[C@@H]1NC(=O)[C@H](Cc2ccc(OP(=O)(O)O)cc2)NC(=O)OCCCCCNC(=O)[C@@H]2CCCN2C(=O)[C@H](C(C)C)NC(=O)[C@H](CC(N)=O)NC1=O	> 100	–
CC(C)[C@H]1NC(=O)[C@H](Cc2ccc(OP(=O)(O)O)cc2)NC(=O)OCCCCCNC(=O)[C@@H]2CCCN2C(=O)[C@@H](C(C)C)NC(=O)[C@H](CC(N)=O)NC1=O	–	0.71
CC(=O)N[C@H]1CCCCNC(=O)[C@H]2CCCN2C(=O)[C@H](C(C)C)NC(=O)[C@@H](CC(N)=O)NC(=O)[C@H](C(C)C)NC(=O)[C@@H](Cc2ccc(OP(=O)(O)O)cc2)NC1=O	> 150	0.07
CC(=O)N[C@H]1CCCCNC(=O)[C@H]2CCCN2C(=O)[C@H](C(C)C)NC(=O)[C@@H](CC(N)=O)NC(=O)[C@H](CC2CCCCC2)NC(=O)[C@@H](Cc2ccc(OP(=O)(O)O)cc2)NC1=O	> 150	1.61
CC(C)[C@H](NC(=O)[C@H](CC(N)=O)NC(=O)[C@@H](NC(=O)[C@H](Cc1ccc(OP(=O)(O)O)cc1)NC(=O)[C@H](Cc1ccccc1)NC(=O)[C@@H]1CCCN1C(=O)[C@@H](N)CCCCN)C(C)C)C(=O)N[C@@H](CCC(=O)O)C(=O)N[C@@H](Cc1ccccc1)C(=O)O (H-KPF[pY]VNVEF-OH)	–	0.7
CCCCNC(=O)[C@@H]1CCCN1C(=O)[C@@H](NC(=O)[C@H](CC(N)=O)NC(=O)[C@@H](NC(=O)[C@H](Cc1ccc(OP(=O)(O)O)cc1)NC(=O)CC)C(C)C)C(C)C (Propionyl-[pY]VNVP-NHBu)	> 100	1.63

Reference: ChEMBL document CHEMBL1132170, “Structural and conformational requirements for high-affinity binding to the SH2 domain of Grb2(1)” (J Med Chem, 1999)
